Source: PubChem
FGF22 binding: binders of recombinant human FGF22 by thermal shift | activity (Tm shift, normalised), % at 9.99 µM | hit rate 1.5% among 340,000 | Q9HCT0 | SYPRO orange fluorescence; percent of sucrose octasulfate shift, DMSO zero;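 active = mean Tm shift, scaled 0 neutral to 100 positive control, at about 1.3% or above, every replicate too, limit read from the data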
Target sequence (Q9HCT0 whole entry, looked up): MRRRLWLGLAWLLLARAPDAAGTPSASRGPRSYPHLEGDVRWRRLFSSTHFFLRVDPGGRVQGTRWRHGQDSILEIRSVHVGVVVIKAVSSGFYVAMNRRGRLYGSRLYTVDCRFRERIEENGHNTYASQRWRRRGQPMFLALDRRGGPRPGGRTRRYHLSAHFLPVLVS
SIRT5 block: blocks human SIRT5 desuccinylation of peptide. inhibition, % at 15 µM. Purified SirT5, succinyl-peptide AMC, trypsin-coupled fluorescence. AID 652115. hit rate 1.1% among 330,000; in the data active = inhibition above about 15%
Target sequence (Q9NXA8 whole entry, looked up): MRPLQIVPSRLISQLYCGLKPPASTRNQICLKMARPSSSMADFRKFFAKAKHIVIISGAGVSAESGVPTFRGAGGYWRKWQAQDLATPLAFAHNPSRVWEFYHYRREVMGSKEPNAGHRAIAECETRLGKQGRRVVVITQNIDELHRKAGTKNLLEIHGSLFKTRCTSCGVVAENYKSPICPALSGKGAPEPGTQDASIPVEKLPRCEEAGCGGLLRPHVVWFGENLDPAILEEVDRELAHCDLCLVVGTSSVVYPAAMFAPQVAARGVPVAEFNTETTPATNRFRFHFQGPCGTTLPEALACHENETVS
E-selectin induc: induces E-selectin expression in human endothelial cells; activation, % at 7.58 µM; P16581; HUVEC E-selectin immunofluorescence imaging; normalized: neutral wells 0, TNF-alpha wells 100; hit rate 0.37% among 260,000;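 active = mean E-selectin-positive cell signal at least 10% of the positive control, reached in at least 60% of replicates, without over 20% cell loss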
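Material: HUVEC primary endothelial cells; Amount: 3,000 cells per well; Dosing: single concentration; Medium: EGM-2 growth medium on 0.1% gelatin-coated wells; Read-out basis: percent E-selectin-positive cells; Signal: immunofluorescence imaging; Control set: TNF-alpha, DMSO.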
S100A4 inh HTS: inhibitors of human S100A4 binding to myosin IIA peptide | hit rate 0.14% among 360,000 | inhibition, % at 10.7 µM | S100A4/TAMRA-MyoIIA peptide fluorescence polarization | P26447;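 active = mean inhibition of at least 70% across replicates, with every replicate also reaching that level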
Target sequence (P26447 whole entry, looked up): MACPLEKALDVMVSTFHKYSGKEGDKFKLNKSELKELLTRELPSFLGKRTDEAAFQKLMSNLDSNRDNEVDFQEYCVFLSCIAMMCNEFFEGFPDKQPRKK
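Test system – S100A4 monomer (human) · Compound – single-point compound testing · Schedule – 5 min incubation before reading · Probe or stimulus – TAMRA-labelled myosin IIA heavy-chain peptide probe, 5 nM · Benchmarks – neutral control DMSO, positive control TFP · Medium – Calcium-containing HEPES buffer, pH 7.2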
miR122 inh: inhibitors of miR-122 in Huh7 cells. Huh7 miR-122 Renilla luciferase sensor, 48 h; neutral wells = 0, positive control = 100. hit rate 0.3% among 340,000. activation (reporter increase), % at 12.5 µM;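 active = mean replicate activation score at least 90 and every replicate individually at or above 90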;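 note: higher luciferase means less miR-122 activity so hits act as miR-122 inhibitors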
Numbers stand for hits; n = inactive; x = no result given; [ ] = another dose, or the depositor's remark. This is a sample that favours compounds with a hit; in the whole collection about 2.5% have one here.

SMILES	FGF22 binding	SIRT5 block	E-selectin induc	S100A4 inh HTS	miR122 inh
CCC(=O)N1CC(=O)N2[C@@H](CO)[C@@H](c3ccc(C#CC4CCCCC4)cc3)[C@@H]2C1	n	n	n	n	x
O=C(C[C@H]1C[C@@H]2c3cc(NC(=O)Nc4ccccc4F)ccc3O[C@@H]2[C@@H](CO)O1)NCc1ccc(Oc2ccccc2)cc1	n	18	n	n	n
O=C(NCCCn1ccnc1)/C(=C/c1ccco1)NC(=O)c1cccs1	1.4	n	n	n	x
CCCNC(=O)N1CCC2(CC1)CN(C(=O)CC)[C@H](CO)c1[nH]c3cc(OC)ccc3c12	n	n	n	n	x
O=S(=O)(c1cccc2ccccc12)N1CCCCC1	n	n	x	n	n
N#C[C@@H]1N[C@@H](CO)[C@@H]1c1ccc(C#CC2CCCC2)cc1	n	n	n	n	x
COc1ccc(Cl)cc1S(=O)(=O)Nc1ccncc1	n	n	x	n	n
Cc1noc(C)c1NC(=O)N(C)C[C@H]1OCc2ccccc2-c2ccccc2C(=O)N([C@@H](C)CO)C[C@@H]1C	n	n	n	n	x
CCCCCCCCCCCCN1[C@@H](CC(=O)O)c2cc(C(F)(F)F)ccc2S1(=O)=O	n	x	n	n	n
CN(Cc1ccsc1)C(=O)CCc1nnc(CCCc2ccccc2)o1	n	n	27.3	n	n
C[C@@H]1CN([C@@H](C)CO)C(=O)c2c(c3ccccc3n2C)-c2ccccc2CO[C@H]1CN(C)Cc1ccccc1C(F)(F)F	n	n	n	n	x
COCC(=O)N1CC2(C1)[C@H](c1ccc(-c3ccccc3)cc1)[C@@H](CO)N2C(=O)COC	n	n	n	n	x
CC(C)(C)c1nc(SCC(=O)N2CC(=O)Nc3ccccc32)c2ccccc2n1	44	n	x	n	n
COCCCNc1c2c(nc3ccccc13)CCC2	43.8	x	n	n	n
COC(=O)c1c(C)oc(C)c1S(=O)(=O)NCC1CC1	n	n	n	n	97
Cc1ccc(OCc2nc(-c3cccnc3)no2)cc1C	n	n	424.3	n	x
C[C@@H]1CN([C@H](C)CO)C(=O)c2cc(/C=C/c3ccccc3)cnc2O[C@@H]1CN(C)C(=O)c1ccccc1	n	n	n	n	n
CCCNC(=O)N1[C@@H]2CNC[C@H]1C2c1ccc(-c2ccc(C)cc2)cc1 (stereo not given in full)	n	x	n	x	x
O=C(N[C@@H](Cc1ccccc1)c1nc2ccccc2[nH]1)c1ccc([N+](=O)[O-])cc1	n	n	x	n	x
COc1ccc(Cl)cc1NS(=O)(=O)c1cc(Cl)ccc1OC	x	n	x	n	255
COC(=O)c1cc(NC(C)=O)ccc1N1CCOCC1	43	n	n	n	x
C[C@H](CO)N1C[C@H](C)[C@@H](CN(C)S(=O)(=O)c2cccc(F)c2)Oc2ncc(C#CC3CCCCC3)cc2C1=O	n	30	x	n	n
COc1cccc(NC(=O)N(C)C[C@@H]2OCc3ccccc3-c3c(n(C)c4ccccc34)C(=O)N([C@@H](C)CO)C[C@@H]2C)c1	n	n	n	97.1	x
CC(=O)N(C)C[C@H]1Oc2cc(-c3cncnc3)ccc2S(=O)(=O)N([C@@H](C)CO)C[C@H]1C	n	n	n	n	n
C[C@H]1CN([C@@H](C)CO)C(=O)c2c(c3ccccc3n2C)-c2ccccc2CO[C@H]1CN(C)Cc1ccc(Oc2ccccc2)cc1	1.3	n	n	n	x
SMILES	FGF22 binding	SIRT5 block	E-selectin induc	S100A4 inh HTS	miR122 inh
O=C(NCc1ccncc1)c1nc(-c2ccc(C(F)(F)F)cc2)no1	n	18.7	x	n	x
CCC(=O)Nc1ccc2c(c1)C(=O)N(C)C[C@@H](OC)[C@H](C)CN(C(=O)CN(C)C)[C@@H](C)CO2	x	x	n	x	n
Cc1ccc(-c2nc3ccccc3c(=O)o2)cc1	n	16.4	x	n	n
COc1ccccc1NC(=O)c1ccc(NC(=O)CN(C)Cc2ccccc2F)cc1	43.3	n	n	n	x
Cc1ccccc1OCC(=O)Nc1nc2ccccc2[nH]1	43	n	n	n	x
O=C1ON=C(c2ccccc2)/C1=C/c1ccco1	n	20	x	n	n
C[C@@H]1CN([C@@H](C)CO)S(=O)(=O)c2ccc(-c3cccnc3)cc2O[C@H]1CN(C)C(=O)C1CC1	x	x	n	x	n
O=C(Nc1cc(S(=O)(=O)N2CCCCC2)ccc1Cl)C1=NN(c2ccccc2)C(=O)CC1	n	n	x	n	n
COc1cccc(CN(C)C[C@@H]2OCc3ccccc3-c3c(n(C)c4ccccc34)C(=O)N([C@H](C)CO)C[C@H]2C)c1	n	29.3	n	n	x
OC[C@@H]1[C@H](c2ccc(-c3ccccc3)cc2)[C@@H]2CN(Cc3ccccn3)CCCCN12	n	n	n	n	n
COc1cc(/C=C(\NC(=O)c2ccccc2)C(=O)NCC(=O)O)c([N+](=O)[O-])cc1OC	x	x	n	x	x
COCC(=O)N1C[C@H]2[C@@H](c3ccccc31)[C@@H](CO)N2Cc1cc(F)ccc1F	x	n	n	n	n
O=C(C[C@@H]1C[C@H]2c3cc(NS(=O)(=O)c4ccc(F)cc4)ccc3O[C@H]2[C@H](CO)O1)NCc1ccc(-c2ccccc2)cc1	x	20	n	n	111[16.7 µM]
C/C(=N\Nc1ccc(Cl)cc1)c1c(O)cc(C)oc1=O	43	n	x	n	n
C[C@@H]1CN([C@H](C)CO)C(=O)CCCn2cc(nn2)CO[C@@H]1CN(C)Cc1cccc(O)c1	n	n	n	n	n
Cc1noc(C)c1S(=O)(=O)N(C)C[C@@H]1OCCCC[C@H](C)Oc2ccc(NC(=O)C3CCCCC3)cc2C(=O)N([C@H](C)CO)C[C@H]1C	n	n	n	111	n
CC(=O)C[C@H]1c2cc(C(F)(F)F)ccc2S(=O)(=O)N1Cc1ccccc1	n	n	n	n	x
C[C@@H]1CCCCO[C@@H](CN(C)S(C)(=O)=O)[C@@H](C)CN([C@H](C)CO)C(=O)c2cc(NC(=O)c3ccccc3)ccc2O1	n	n	n	n	n
CO[C@H]1CN(C)C(=O)c2cc(NC(=O)c3ccc(Oc4ccccc4)cc3)ccc2OC[C@@H](C)NC[C@@H]1C	n	n	n	n	x
Cc1ccc(S(=O)(=O)Nc2ccc3c(c2)C(=O)N([C@@H](C)CO)C[C@H](C)[C@H](CN(C)S(=O)(=O)c2c(C)noc2C)O3)cc1	n	n	n	n	n
O=C(NNS(=O)(=O)c1ccc(F)cc1)c1cccc(O)c1	n	17	x	n	n
